By IC50 is commonly meant the concentration that gives 50% inhibition. The inhibition in vivo is the percentage by which the read-out fell short of the control. Low readings indicate little suppression, high ones strong suppression. The term ED50 denotes the midpoint of the dose-response relation.

Experimental findings from ChEMBL document CHEMBL1133218, “N-[(R,R)-(E)-1-(4-chloro-benzyl)-3-(2-oxo-azepan-3-ylcarbamoyl)-allyl]-N-methyl-3,5-bis-trifluoromethyl-benzamide: an orally active neurokinin NK1/NK2 antagonist” (Bioorg Med Chem Lett, 2000) are described below.

In one assay the target is T1, Substance-K receptor (Homo sapiens, UniProt P21452).
T1 sequence (P21452 whole entry): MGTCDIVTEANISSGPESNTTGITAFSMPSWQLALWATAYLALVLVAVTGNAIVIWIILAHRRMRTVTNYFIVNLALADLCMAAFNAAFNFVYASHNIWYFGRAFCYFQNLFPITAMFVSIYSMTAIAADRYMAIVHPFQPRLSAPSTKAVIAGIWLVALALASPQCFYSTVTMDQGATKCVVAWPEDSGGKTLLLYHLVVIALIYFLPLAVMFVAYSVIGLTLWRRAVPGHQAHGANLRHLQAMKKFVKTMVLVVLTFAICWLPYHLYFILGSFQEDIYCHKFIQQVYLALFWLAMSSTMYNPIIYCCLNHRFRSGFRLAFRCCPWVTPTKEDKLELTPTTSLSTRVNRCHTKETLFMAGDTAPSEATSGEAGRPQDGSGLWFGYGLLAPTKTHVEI
Briefly: In vitro inhibition of [125I]NKA binding to transfected Chinese hamster ovary cells (CHO cells) expressing recombinant human Tachykinin receptor 2. The assay is classed as cell-based. Put shortly: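 Binding of 0.05 nM [125I]-NKA (2200 Ci/mmol) to 3×10^5 hNK2-transfected CHO cells in 20 mM HEPES pH 7.4 with 2 mM MnSO4 and 6 mM MgCl2, across a range of drug concentrations. Incubated 20 min at room temperature. Nonspecific binding taken with 50 nM NKA. Rapid filtration, 4 washes in ice-cold Tricine, filter radioactivity by scintillation counting, triplicates.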

Assay [1] concerns Cavia porcellus. Briefly: In vivo inhibition against Sar9SP-induced bronchoconstriction in guinea pigs at 1 mg/kg for 12 h. The assay is classed as functional.
Assay [2] relates to Cavia porcellus. Briefly: In vivo inhibition against beta-Ala8-NKA-induced bronchoconstriction in guinea pig at 2 h. The assay is classed as functional.
Assay [3] relates to Cavia porcellus. Briefly: In vivo inhibition against beta-Ala8-NKA-induced bronchoconstriction in guinea pig at 4 h. The assay is classed as functional.
The subject of assay [4] is Cavia porcellus. Briefly: In vivo inhibition against Sar9SP-induced bronchoconstriction in guinea pigs at 2 h. The class given is functional.
Assay [5] concerns Cavia porcellus. As to the kind of experiment: In vivo inhibition against Sar9SP-induced bronchoconstriction in guinea pigs at 4 h. The assay is classed as functional.

Each structure is given as a SMILES string.

Turning to `CN(C(=O)c1cc(C(F)(F)F)cc(C(F)(F)F)c1)[C@H](/C=C/C(=O)N[C@H]1CCCCNC1=O)Cc1ccc(Cl)cc1`, on Substance-K receptor, the IC50 was found to be 300 nM.

On to `CN(C(=O)c1cc(C(F)(F)F)cc(C(F)(F)F)c1)[C@@H](/C=C/C(=O)N[C@H]1CCCCNC1=O)Cc1ccc(Cl)cc1` (mixture of isomers), for which, at Substance-K receptor, the IC50 was 120 nM.

As for `CN(C(=O)c1cc(C(F)(F)F)cc(C(F)(F)F)c1)C(/C=C/C(=O)NC1CCCCNC1=O)Cc1ccc(Cl)cc1` (mixture of isomers), the IC50 at Substance-K receptor was determined as 55 nM.

As for `CN(C(=O)c1cc(C(F)(F)F)cc(C(F)(F)F)c1)[C@H](/C=C/C(=O)N[C@@H]1CCCCNC1=O)Cc1ccc(Cl)cc1`, at Substance-K receptor, the IC50 was 123 nM.

Compound `CN(C(=O)c1cc(C(F)(F)F)cc(C(F)(F)F)c1)[C@@H](/C=C/C(=O)N[C@@H]1CCCCNC1=O)Cc1ccc(Cl)cc1` returned an inhibition in vivo at 1 mg/kg in the assay with Cavia porcellus [1] of 85%. Further, the ED50 was 0.9 mg/kg in the assay with Cavia porcellus [2], 0.73 mg/kg in the assay with Cavia porcellus [3], 0.036 mg/kg with Cavia porcellus [4] and 0.03 mg/kg with Cavia porcellus [5]. In addition, at Substance-K receptor, the IC50 stood at 24 nM.
